Screening results deposited in PubChem by Johns Hopkins Ion Channel Center.
This is a sample that favours compounds with a hit; in the whole collection about 3.5% have one here.
RGS4 act – RGS4 potentiation or activation; HEK293 M3R/inducible RGS4, carbachol calcium flux Fluo4; hits give low values; B-score at 10 µM; 0.92% of 310,000 active;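 active = B-score of the integrated calcium signal more than 4 SD below the library mean, with starting fluorescence not abnormally high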;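 also: negative B-score means reduced calcium response which marks RGS4 activation or potentiation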
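Material: Inducible-RGS4 HEK293 cells carrying M3 receptor; also added: carbachol at ECmax as muscarinic agonist stimulus; incubation: compound preincubation 20 min at room temperature before agonist; signal: Fluo4-AM (2 µM) calcium-flux fluorescence, kinetic read; measure: integrated calcium ratio converted to B score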
MrgX1 antagonist – antagonists of human MrgX1 receptor | 1.3% of 310,000 active | Q96LB2 | MRGX1-HEK293 calcium flux, Fluo-4, BAM8-22 antagonism; hits give low values | B-score at 10 µM;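 active = calcium-response B-score plate-corrected more than 3 library SD below zero, starting fluorescence within 5 deviations, no agonist response on first addition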;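 also: peak minus trough fluorescence over baseline after final BAM8-22 challenge near maximal dose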
Target sequence (Q96LB2 whole entry, looked up): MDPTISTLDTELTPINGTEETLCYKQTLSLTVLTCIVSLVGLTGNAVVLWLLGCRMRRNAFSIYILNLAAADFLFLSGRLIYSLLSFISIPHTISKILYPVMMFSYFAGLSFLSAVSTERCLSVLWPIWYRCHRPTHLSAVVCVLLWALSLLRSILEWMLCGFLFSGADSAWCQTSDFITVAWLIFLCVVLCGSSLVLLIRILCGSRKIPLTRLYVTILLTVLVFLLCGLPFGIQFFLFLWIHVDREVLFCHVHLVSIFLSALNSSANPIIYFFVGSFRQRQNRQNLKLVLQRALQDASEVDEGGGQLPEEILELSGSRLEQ
MrgX1 agonist – activates human MrgX1 receptor signaling | AID 588627 | B-score at 10 µM | MrgX1-HEK293 cells, Fluo-4 calcium fluorescence, agonist mode; hits give high values | 0.44% of 310,000 active | Q96LB2;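 active = calcium response B-score plate-corrected fluorescence ratio at least 3 library SD, with starting fluorescence B-score inside 5 SD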
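Assay system: stable human MrgX1 HEK293 cell line. Quantity: 15,000 cells per well. Schedule: cells plated overnight, dye loaded 0.5 h 37 °C, 0.5 h room temperature. Detection: Fluo-4 NW calcium-flux fluorescence, kinetic read. Read-out basis: peak-minus-minimum fluorescence over baseline, converted to B scores. Control set: positive and negative control wells on each plate.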
MrgX1 PAM – allosterically activates human MrgX1 receptor signaling. Q96LB2. MrgX1-HEK293, Fluo-4 calcium flux, FDSS; hits give high values. B-score at 10 µM. 0.63% of 310,000 active;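 active = plate-corrected calcium response at least 3 library SD above typical, normal starting fluorescence, not activating the receptor alone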;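 also: compound read alongside a low EC10 to EC30 dose of BAM8-22 agonist; peak minus trough fluorescence over baseline measured at the second addition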
RGS4 inh – inhibitors of human RGS4 | 0.45% of 310,000 active | HEK293 M3R/RGS4 inducible, Fluo-4 calcium flux; hits give high values; triggered by carbachol at its EC20 | P49798 | B-score at 10 µM;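 active = B-score, a plate-corrected calcium signal, over three deviations above library mean, with baseline fluorescence within five deviations of library mean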;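 also: RGS4 expression induced by doxycycline in cells with stable M3 receptor; B-score is computed from the integrated fluorescence ratio over baseline after carbachol; higher B-score means a larger calcium signal and so more RGS4 inhibition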
Target sequence (P49798 whole entry, looked up): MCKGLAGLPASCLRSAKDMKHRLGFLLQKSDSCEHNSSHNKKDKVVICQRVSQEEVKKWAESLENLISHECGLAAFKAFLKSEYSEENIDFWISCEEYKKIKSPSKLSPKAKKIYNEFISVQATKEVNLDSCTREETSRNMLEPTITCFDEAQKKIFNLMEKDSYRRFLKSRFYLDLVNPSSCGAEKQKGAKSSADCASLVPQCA
MrgX1 allo conf – human MrgX1 positive allosteric modulation, re-confirmation | shares compounds with MrgX1 PAM | MrgX1-HEK293, Fluo-4 calcium fluorescence, FDSS | activation (ratio percentage), % at 10 µM | 13% of 1,200 active;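 active = ratio at least 3 SD above the weak peptide control, stable starting fluorescence, no direct agonism earlier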;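 also: compound followed by low BAM8-22 agonist challenge near EC20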
MrgX1 ant reconf – reconfirmed antagonist of human MrgX1 receptor signaling; remaining BAM8-22 calcium response % of control (hits give low values), % at 10 µM; AID 602420; shares compounds with MrgX1 antagonist; 19% of 2,300 active; MrgX1-HEK293, BAM8-22 calcium flux, Fluo-4; hits give low values;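 active = remaining agonist calcium response no higher than 100% minus 3 SD of agonist-only control wells, with starting fluorescence near control levels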;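 also: agonist BAM8-22 given at a near maximal EC90 to ECmax level; peak minus minimum fluorescence divided by baseline after agonist addition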
HEK293 Ca flux – MrgX1 antagonist counter-screen hit in parental HEK293 cells; shares compounds with MrgX1 antagonist; Fluo-4 calcium fluorescence, FDSS; fluorescence ratio F(max-min)/F0 at 10 µM; 2% of 4,000 active;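 active = duplicate-averaged calcium fluorescence ratio at least three times the standard deviation of buffer wells, a nonspecific response in parental cells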
HEK293 Ca counter – counter-screen for MrgX1 allosteric activators: effect in parental HEK293 cells; AID 624114; shares compounds with MrgX1 antagonist; 0.4% of 4,000 active; parental HEK293 calcium flux, Fluo-4 fluorescence ratio; hits give high values; fluorescence ratio F(max-min)/F0 at 10 µM;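 active = calcium fluorescence ratio, averaged over duplicates, at least 3 SD of the buffer-well ratio, meaning a nonspecific response in receptor-free cells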;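 also: untransfected parental HEK293 lacking MrgX1 used as counterscreen for MrgX1 allosteric activators; fluorescence change taken during the second addition on a kinetic imager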
HEK293 Ca cntr2 – activity in parental HEK293 cells lacking MrgX1 receptor; shares compounds with MrgX1 antagonist; Fluo-4 calcium fluorescence (FDSS); hits give high values; fluorescence ratio F(max-min)/F0 at 10 µM; 8.7% of 4,000 active;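 active = calcium fluorescence ratio at least three times the spread of buffer wells, meaning a non-specific response in parental cells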
Each line names hits and unclear results; the compound was inactive in the other large screens (follow-up assays come after a bar, where shown).

COc1cccc(C(=O)NC(c2ccccc2)C2CCCC2)c1 (stereo unspecified)	none
COC(=O)c1cccc(C(=O)N2CCC(CO)(Cc3ccccc3Cl)CC2)c1	MrgX1 PAM 9.93 | MrgX1 allo conf inactive | HEK293 Ca flux inactive | HEK293 Ca counter inactive | HEK293 Ca cntr2 inactive
COc1ccc(/C=C2/C(=O)ON=C2C)cc1Cl	none
Cc1ccc(Oc2ncnc3sccc23)cc1	MrgX1 PAM 17.1 | MrgX1 allo conf 2.5% | HEK293 Ca flux inactive | HEK293 Ca counter inactive | HEK293 Ca cntr2 inactive
CC1CCCN(c2nc3c(c(=O)n(C)c(=O)n3C)n2Cc2ccccc2)C1 (stereo unspecified)	MrgX1 PAM 7.1 | MrgX1 allo conf inactive | HEK293 Ca flux inactive | HEK293 Ca counter inactive | HEK293 Ca cntr2 inactive
CC1CCN(C(=O)COc2ccc3ccccc3c2Br)CC1	MrgX1 PAM 6.5 | MrgX1 allo conf inactive | HEK293 Ca flux inactive | HEK293 Ca counter inactive | HEK293 Ca cntr2 inactive
Cc1nccn1-c1c([N+](=O)[O-])c(=O)n(C)c2ccccc12	none
O=C(Cn1nc(-c2ccc3c(c2)OCCO3)ccc1=O)Nc1cccc(NC(=O)c2ccccn2)c1	none
COc1ccc(C2=CC(c3ccc(F)cc3)n3nnnc3N2)cc1 (stereo unspecified)	MrgX1 PAM 7 | MrgX1 allo conf inactive | HEK293 Ca flux inactive | HEK293 Ca counter inactive | HEK293 Ca cntr2 inactive
Cc1ccsc1C(=O)OCC(=O)N1CCc2ccccc2C1	MrgX1 PAM 8.9 | MrgX1 allo conf inactive | HEK293 Ca flux inactive | HEK293 Ca counter inactive | HEK293 Ca cntr2 inactive
O=C(NCCN1CCOCC1)C1CCN(c2ncnc3c2sc2cccc(F)c23)CC1	none
CC(=O)Cc1nsc(NC(=O)c2ccc(-c3cc(Cl)ccc3Cl)o2)n1	MrgX1 PAM 39.7 | MrgX1 allo conf 32.0% | HEK293 Ca flux inactive | HEK293 Ca counter inactive | HEK293 Ca cntr2 inactive
COc1ccc(CNC(=O)CCC(=O)Nc2ccc(Cl)cc2)cc1	none
O=C(Nc1nnc(SCC(=O)N2CCCCC2)s1)c1ccc(F)cc1F	MrgX1 PAM 6.8 | MrgX1 allo conf inactive | HEK293 Ca flux inactive | HEK293 Ca counter inactive | HEK293 Ca cntr2 inactive
CC(OC(=O)c1ccccc1C(=O)N(C)c1ccccc1)C(=O)Nc1ccccc1[N+](=O)[O-] (stereo unspecified)	none
Cc1c2ccccc2nc2c(F)c(NC(C)C)c(F)c(F)c12	none
CN(C)S(=O)(=O)c1ccc(C(=O)OCC(=O)NCc2ccccc2)cc1	MrgX1 PAM 8.4 | MrgX1 allo conf inactive | HEK293 Ca flux inactive | HEK293 Ca counter inactive | HEK293 Ca cntr2 inactive
COc1ccc(NC(=O)c2csc3c2CCCCC3)c(OC)c1	MrgX1 PAM 19 | MrgX1 allo conf inactive | HEK293 Ca flux inactive | HEK293 Ca counter inactive | HEK293 Ca cntr2 inactive
Cc1ccc(NC(=O)Cc2cc(C(=O)O)c3ccccc3n2)c(C)c1	none
Cc1ccc(C(=O)Nc2ncnc3sc4c(c23)CCCCC4)cc1	MrgX1 PAM 6.7 | MrgX1 allo conf 8.1% | HEK293 Ca flux inactive | HEK293 Ca counter inactive | HEK293 Ca cntr2 inactive
Cc1nnc(SCC(=O)NCCc2ccccc2)s1	none
O=c1[nH]c(Nc2ccccc2)cc2ccccc12	MrgX1 PAM 19 | MrgX1 allo conf 34% | HEK293 Ca flux inactive | HEK293 Ca counter inactive | HEK293 Ca cntr2 inactive
COc1cccc(C2N=C(c3ccccc3C)NO2)c1OC (stereo unspecified)	none
COc1ccc(OC)c(NC(=O)CC2Oc3ccccc3NC2=O)c1 (stereo unspecified)	none
Cc1cc(C)n(Cc2cccc(C(=O)N/N=C/c3cccnc3)c2)n1	none (no result: MrgX1 antagonist, MrgX1 agonist, MrgX1 PAM)
CCOc1cc(/C=C2/C(=N)N3C(=NC2=O)SN=C3S(=O)(=O)CC)ccc1OC(=O)c1ccco1	MrgX1 PAM 35 | MrgX1 allo conf 24% | HEK293 Ca flux inactive | HEK293 Ca counter inactive | HEK293 Ca cntr2 inactive
COc1ccc(-c2cc(C(F)(F)F)nc(SCC(=O)Nc3ccc4c(c3)OCO4)n2)cc1	MrgX1 PAM 9.2 | MrgX1 allo conf inactive | HEK293 Ca flux inactive | HEK293 Ca counter inactive | HEK293 Ca cntr2 inactive
Cc1ccc(N=Cc2sc(O)c3ccccc23)cc1	MrgX1 antagonist -6.9, MrgX1 PAM 7 | MrgX1 allo conf inactive | MrgX1 ant reconf 75% | HEK293 Ca flux inactive | HEK293 Ca counter inactive | HEK293 Ca cntr2 inactive
Cc1cccc(OCC(=O)Nc2ccccc2N2CCCC2)c1C	MrgX1 PAM 26 | MrgX1 allo conf 25% | HEK293 Ca flux inactive | HEK293 Ca counter inactive | HEK293 Ca cntr2 inactive
Cc1ccc(F)c(NC(=O)/C(C#N)=C(\O)c2ccc(C(C)(C)C)cc2)c1	none
Cc1nc(N2CCN(C(=O)c3ccco3)CC2)[nH]c(=O)c1C	none
O=C1NC2(CCCCO2)CO1 (stereo unspecified)	none
O=C(COc1ccc(Cl)cc1Cl)Nc1cccnc1	MrgX1 PAM 8.7 | MrgX1 allo conf inactive | HEK293 Ca flux inactive | HEK293 Ca counter inactive | HEK293 Ca cntr2 inactive
CNS(=O)(=O)c1ccc(CCC(=O)N2CCN(c3ccccc3OC)CC2)cc1	MrgX1 PAM 11 | MrgX1 allo conf inactive | HEK293 Ca flux inactive | HEK293 Ca counter inactive | HEK293 Ca cntr2 inactive
CC12COC3(C(=O)Nc4ccc(F)cc4)CC1CCC32C (stereo unspecified)	MrgX1 PAM 10.7 | MrgX1 allo conf inactive | HEK293 Ca flux inactive | HEK293 Ca counter inactive | HEK293 Ca cntr2 inactive
COc1ccc(S(=O)(=O)/N=C2/NC(=O)/C(=C\c3ccco3)S2)cc1	none
CC12COC3(C(=O)Nc4ccccc4)CC1CCC32C (stereo unspecified)	MrgX1 PAM 9.7 | MrgX1 allo conf inactive | HEK293 Ca flux inactive | HEK293 Ca counter inactive | HEK293 Ca cntr2 inactive
Cc1ccc(OCC(=O)Nc2ccccc2N2CCOCC2)c(C)c1	MrgX1 PAM 9.9 | MrgX1 allo conf inactive | HEK293 Ca flux inactive | HEK293 Ca counter inactive | HEK293 Ca cntr2 inactive
CCOC(=O)Cc1csc(NC(=O)CSc2nc3cccnc3n2CC)n1	MrgX1 PAM 7.3 | MrgX1 allo conf inactive | HEK293 Ca flux inactive | HEK293 Ca counter inactive | HEK293 Ca cntr2 inactive
